Compound activity from PubChem BioAssay.
DNMT1 inh = human DNMT1 methyltransferase inhibitors, primary screen, biochemical, molecular beacon, fluorescence, HinP1I cleavage, uHTS; DNA (cytosine-5)-methyltransferase 1 (Homo sapiens), P26358; inhibition (reported as % activation of signal), % at 10 µM; 360,000 tested, 0.83% active; AID 588458, 2011; in the data active = inhibition above about 50%
LMPTP block = LMPTP phosphatase inhibitors, primary screen, biochemical, fluorescence intensity, uHTS; Low molecular weight phosphotyrosine protein phosphatase (Homo sapiens), P24666; recombinant LMPTP-A, OMFP fluorogenic substrate; inhibition, % at 20 µM; 360,000 tested, 0.22% active; AID 651560, 2012;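 active = compounds that cut the enzyme signal by at least half of the control window in the single-dose screen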;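 also: plate controls were DMSO wells with enzyme plus substrate for no effect and substrate without enzyme for full effect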
Target sequence (P24666 whole entry, looked up): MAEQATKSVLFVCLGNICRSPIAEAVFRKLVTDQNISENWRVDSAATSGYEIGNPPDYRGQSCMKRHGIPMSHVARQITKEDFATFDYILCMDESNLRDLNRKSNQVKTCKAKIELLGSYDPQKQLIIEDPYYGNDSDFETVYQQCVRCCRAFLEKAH
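Test system: LMPTP-A, protein tyrosine phosphatase of low molecular weight; Input: 0.625 nM enzyme; Incubation: 50 min dark incubation at room temperature; Signal: endpoint fluorescence intensity from OMFP dephosphorylation; Read-out basis: % inhibition versus control wells.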
SUMO1 PPI mod = modulators of SUMO1 protein-protein interactions, primary screen, biochemical, uHTS; 360,000 tested, 0.33% active; SUMO1 binding to a labelled peptide, TR-FRET, 1 h; inhibition, % at 20 µM; Small ubiquitin-related modifier 1 (Homo sapiens), P63165; in the data active = inhibition above about 37%
Target sequence (P63165 whole entry, looked up): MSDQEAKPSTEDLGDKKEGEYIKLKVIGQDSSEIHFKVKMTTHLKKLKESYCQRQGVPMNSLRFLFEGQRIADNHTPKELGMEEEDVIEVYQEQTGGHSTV
Scp1 inh = Scp-1 phosphatase inhibitors, primary screen, biochemical, colorimetric, uHTS. AID 493091, 2011. inhibition, % at 20 µM. 340,000 tested, 0.88% active. Recombinant Scp1, phosphopeptide, malachite green phosphate absorbance;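 active = inhibition above about 50% at 20 µM, limit read from the data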;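 also: plate controls were DMSO wells with enzyme for no effect and wells lacking enzyme for full effect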
Target sequence (Q9GZU7 76-261 limits assumed): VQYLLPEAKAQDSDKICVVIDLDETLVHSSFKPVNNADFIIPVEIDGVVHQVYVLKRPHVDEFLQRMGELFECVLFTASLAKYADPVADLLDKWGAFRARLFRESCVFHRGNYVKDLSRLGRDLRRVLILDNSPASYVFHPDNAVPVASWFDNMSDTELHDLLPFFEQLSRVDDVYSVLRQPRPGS
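Material – SCP-1 phosphatase catalytic domain, residues 76-261 · Buffer or medium – Acidic Tris acetate buffer with magnesium and detergent · Also added – Phospho 17-mer peptide substrate · Compound – single 20 µM dose, 1% DMSO · Times – 45 min room-temperature reaction, 5 min colour, 30 min stabiliser · Technique – Phosphate-binding colour reagent, absorbance read at 630 nm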
STEP inh = STEP phosphatase inhibitors, primary screen, biochemical, fluorescence intensity, uHTS. Tyrosine-protein phosphatase non-receptor type 5 (Homo sapiens), P54829. recombinant STEP, OMFP fluorogenic substrate. inhibition, % at 20 µM. 360,000 tested, 0.25% active;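 active = inhibition at 20 µM, scaled per plate between control wells, above about 37%, limit read from the data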;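 also: 0% = DMSO with enzyme and substrate and 100% = substrate only without enzyme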
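material = STEP tyrosine phosphatase | reagent = fluorogenic phosphatase substrate OMFP at 25 µM final | doses = single compound dose of 20 µM, 1% DMSO final | schedule = 20 min reaction, room temperature, in the dark | measured by = fluorescence, 480/540 nm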
Starred values were filed as active, the others as inactive; . = not tested or not shown. Shown are actives, neighbours in structure and some others; about 1.7% of the full set was active somewhere.

SMILES	DNMT1 inh	LMPTP block	SUMO1 PPI mod	Scp1 inh	STEP inh
O=S(=O)(Nc1ccc(F)cc1)c1ccc(NS(=O)(=O)c2cccs2)cc1	-1	1	4	-10	-6
O=C1SC(SCc2ccccc2)=N/C1=C\c1ccc(C(=O)O)cc1	2	1	-1	17	4
Oc1ccc(NCc2ccc(OCc3ccccc3)cc2)cc1	-6	13	9	-10	4
Cc1cccc(NC(=O)CN2CCN(C(=O)CNC(=O)c3ccc(-c4ccccc4)cc3)CC2)c1C	-3	0	-6	.	1
CS(=O)(=O)C1=NN2C(=N)/C(=C\c3ccc(OC(=O)c4ccco4)cc3)C(=O)N=C2S1	10	2	-5	34	4
Clc1cccc(-c2ccc(C3Nc4cccc5cccc(c45)N3)o2)c1	44	53*	15	11	0
CC1CCc2c(sc3ncn(CC(=O)N=Nc4c(O)[nH]c5ccccc45)c(=O)c23)C1 (centres undefined)	54*	1	6	18	3
CC(=O)N=c1sccn1CC(O)c1ccc(Br)cc1 (centres undefined)	-1	0	2	-5	-1
CN(C)CCNC(=O)c1cccc(-c2cnc3c(NC=O)cc(-c4ccccc4F)cn23)c1	-4	-3	9	.	2
CCn1c(CSc2nc3ccccc3s2)nnc1SCC(=O)c1ccc(O)c(O)c1	8	50	13	59*	1
CN1C(=O)CON=C1c1cccc2ccccc12	0	0	-3	.	1
CCCCN(C(C)=O)c1c(CC)nc2ccc(C(=O)NCCc3ccccn3)cn12	0	-2	-1	.	4
O=C(c1ccccc1)N1CCC(c2nc3c(nnn3Cc3ccco3)c(=O)[nH]2)CC1	6	-1	53*	3	1
CN1C(=O)/C(=C/c2ccc(C(=O)Nc3ccc(O)cc3C(=O)O)cc2)SC1=S	-5	19	33	47	98*
O=C(COc1ccc(Cl)cc1)Nc1ccc2oc(-c3ccncc3)nc2c1	1	10	-1	6	5
CC(=O)OCC1=C(C(=O)O)N2C(=O)[C@@H](NC(=O)CSc3ccncc3)[C@H]2SC1	45	2	15	77*	4
O=C(COC(=O)c1cncc(Br)c1)NCc1ccc(F)cc1	-3	-1	0	3	-1
CCc1ccc(C2=NN(C(C)=O)C(c3ccco3)C2)cc1 (centres undefined)	-1	0	0	69*	-2
CN1CCC(N(C)S(=O)(=O)c2ccc(NC(=O)COc3ccc(F)cc3Cl)cc2)CC1	-3	-1	-9	-6	-2
CCOC(=O)C1=C(C)N=c2s/c(=C/c3ccc(OCC(=O)O)cc3)c(=O)n2C1c1cc(OC)c(OC)c(OC)c1 (centres undefined)	12	-2	-5	4	1
COc1ccccc1N1CCN(C2CC(=O)N(c3ccc(F)cc3)C2=O)CC1 (centres undefined)	3	-1	-1	-5	1
O=C(COC(=O)COc1ccccc1F)NCc1ccco1	3	-1	-1	-10	-2
CCOC(=O)C1=C(C)N(CCCCCC(=O)O)C(=O)NC1c1cccc([N+](=O)[O-])c1 (centres undefined)	92*	-1	-4	-6	1
COc1ccc2noc3c2c1C(=O)c1ccccc1-3	187*	-23	-30	-6	-386
O=Nc1c(-c2c(O)[nH]c3cc(Br)ccc23)[nH]c2ccccc12	-30	6	44*	-14	5
SMILES	DNMT1 inh	LMPTP block	SUMO1 PPI mod	Scp1 inh	STEP inh
COc1ccc2cc3[n+](cc2c1O)CCc1cc2c(cc1-3)OCO2	.	64*	38	.	.
O=c1cc(-c2ccccc2Cl)oc2ccc([N+](=O)[O-])c(O)c12	6	13	-2	4	2
O=C(CCCN1C(=O)c2cccc3cccc(c23)C1=O)Nc1nccs1	0	-1	50*	-5	4
NC(c1ccccc1)c1cccs1 (centres undefined)	-1	0	7	.	0
Nc1cccc2[nH]c(C(F)(F)F)nc12	-12	-4	68*	-4	3
COc1ccc2nc3cc(Cl)ccc3c(Nc3cc(CN4CCCC4)c(O)c(CN4CCCC4)c3)c2n1	65*	50*	-60	.	14
O=C(c1c(F)cccc1F)N(C1CCCCC1)C1CCCCC1	7	1	8	-4	-2
C/C(CC(=O)NCc1ccco1)=N\NC(=O)C(c1ccccc1)c1ccccc1	-2	2	49*	-3	-2
CCOC(=O)C12CNC(=O)C(C(=O)OCC)(CNC1=O)C2	1	0	40*	6	3
Cc1nc2ccc(N)cc2c(=O)n1Cc1ccc(Cl)cc1	-5	1	-2	-9	-3
COc1cc(C(=O)C(=O)c2ccc(OC)c(OC)c2)ccc1O	8	-1	38*	-18	1
Nc1ncnc2c1ncn2[C@@H]1O[C@H](C(=O)NS(=O)(=O)c2cccc(F)c2)[C@@H](O)[C@H]1O	2	-2	0	.	-3
CCNc1nc2c(c(=O)[nH]c(=O)n2C)n1CC(C)C	2	-1	43*	-12	4
O=C(O)c1ccc(N=Nc2c(O)[nH]c3ccc(Br)cc23)cc1	0	10	-5	44	-1
CCOC(=O)c1cc(-c2ccc(/C=C3/C(=O)NC(=O)C(C#N)=C3C)o2)ccc1Cl	-5	8	12	81*	1
CCOCCn1c(=O)c2c(nc3n2CC(C)CN3Cc2ccccc2)n(C)c1=O (centres undefined)	1	0	7	-6	2
Cc1ccc(C2=NNC(=O)C(c3c[nH]c4ccccc34)C2)cc1 (centres undefined)	-4	1	55*	-11	2
CC1NC(=O)c2cccnc2-n2c1nc1cc(F)c(F)cc1c2=O (centres undefined)	3	-2	-4	.	-2
COc1ccc(Cl)cc1Nc1nc(-c2sc(NC(=O)CC(C)C)nc2C)cs1	-33	2	55*	3	-3
C=CCn1c(=O)c(C(=O)NC2CC2)c(O)c2cc(OC)c(OC)cc21	-1	1	-11	-6	-2
Oc1[nH]c2ccccc2c1N=Nc1ccccc1Cl	54*	-1	-3	7	-4
